# Screening data from PubChem.
# Most compounds without a hit are left out; they make up all but 4% or so of the library.
# TAAR1 agonist: agonists of human TAAR1. Q96RJ0. CHO RD-HGA16 TAAR1, Fluo-8 calcium fluorescence; vehicle wells 0%, saturating PEA agonist 100%. activation, % at 3 µM. 360,000 compounds, 0.99% hits. AID 624467;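 active = activation above the mean activation of all test compounds in the run plus 3 SD, cut at about 38% in these data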
#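 Benchmarks: low control DMSO, high control PEA (EC100); System: CHO RD-HGA16 cells carrying human TAAR1 plus Gα16; Detection: Fluo-8 fluorescence, 5 s baseline then 140 s kinetic read; Schedule: 17-24 h plating, Fluo-8 75 min 37 °C, 30 min RT; Read-out basis: % activation from peak over basal fluorescence ratio, DMSO-to-PEA scaled.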
# TAAR1 antag: human TAAR1 antagonism. Q96RJ0. CHO RD-HGA16 TAAR1, Fluo-8 calcium fluorescence, antagonist. inhibition, % at 3 µM. 360,000 compounds, 1.5% hits;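 active = inhibition above a per-plate cutoff, the mean inhibition of test compounds on that plate plus 3 SD, cut at about 49% in these data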
#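 Test system: RD-HGA16 CHO cells with stable hTAAR1 and Gα16 / Probe or stimulus: EC80 β-phenethylamine stimulus / Times: seeding 17-24 h prior, 75-min 37 °C, 30-min RT dye loading / Detection: Fluo-8 calcium-sensitive fluorescence / Read-out basis: % inhibition scaled between DMSO and EC80 PEA controls / Repeats: singlicate, one well per test compound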
# OX1R antag-1: blocks the human orexin 1 receptor | O43613 | OX1R-expressing cells, FRET antagonist read-out | inhibition, % at 6.6 µM | 330,000 compounds, 1.8% hits | AID 485270; in the data active = inhibition mostly above about 38%, no sharp cut-off; inactive = mostly below about 40%
# Target sequence (O43613 whole entry, looked up): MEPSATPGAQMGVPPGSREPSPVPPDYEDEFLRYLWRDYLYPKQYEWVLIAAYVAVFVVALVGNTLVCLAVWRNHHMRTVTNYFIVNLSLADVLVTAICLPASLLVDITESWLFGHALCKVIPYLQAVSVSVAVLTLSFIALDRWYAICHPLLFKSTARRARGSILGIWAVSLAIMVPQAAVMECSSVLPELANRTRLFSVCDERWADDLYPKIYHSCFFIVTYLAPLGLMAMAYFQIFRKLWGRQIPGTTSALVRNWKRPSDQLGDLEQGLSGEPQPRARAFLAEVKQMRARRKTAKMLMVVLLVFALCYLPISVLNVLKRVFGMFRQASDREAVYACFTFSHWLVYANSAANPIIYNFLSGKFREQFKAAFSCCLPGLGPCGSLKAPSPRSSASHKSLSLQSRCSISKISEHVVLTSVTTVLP
# CHO parental Ca: signal in parental CHO cells, OX1R antagonist counter-screen; inhibition, % at 5.6 µM; parental CHO-K1, ATP-induced calcium, Fluo-8 fluorescence; 330,000 compounds, 0.63% hits;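 active = inhibition above that plate's mean sample inhibition plus 3 SD, cut at about 26% in these data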
#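 Test system: untransfected parental CHO cell line; also added: ATP stimulus; dosing: 5.6 µM, single dose; signal: calcium-sensitive Fluo-8 fluorescence; measure: percent inhibition of ATP-evoked calcium rise, normalized to controls; benchmarks: low control ATP plus DMSO, high control DMSO only; replication: one well per compound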
# OX1R antag-2: antagonists of human orexin 1 receptor; CHO/OX1R cells, Fluo-8 calcium fluorescence, orexin A; inhibition, % at 5 µM; 330,000 compounds, 0.43% hits;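 active = inhibition above its plate's threshold, mean inhibition of all tested compounds on the plate plus 3 SD, cut at about 37% in these data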
# OX1R Fluo8 conf: OX1R (human) antagonism, confirmed | CHO/OX1R cells, orexin A calcium Fluo-8 fluorescence | 1,100 compounds, 38% hits | AID 492963 | shares compounds with OX1R antag-2 | inhibition, % at 5 µM; in the data active = inhibition above about 29%
# CHO Ca counter: counter-screen for OX1R antagonists: effect in parental CHO cells | inhibition, % at 5.6 µM | shares compounds with OX1R antag-2 | 1,100 compounds, 9.3% hits | parental CHO-K1, ATP-induced calcium, Fluo-8 fluorescence | AID 492965;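 active = inhibition above a per-plate limit, the mean inhibition of that plate's test compounds plus 3 SD, cut at about 25% in these data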
# Hits are given with their value; n = inactive; x = no result shown.
SMILES,TAAR1 agonist,TAAR1 antag,OX1R antag-1,CHO parental Ca,OX1R antag-2,OX1R Fluo8 conf,CHO Ca counter
CCc1nc2ccccc2n1Cc1ccccc1F,n,n,n,n,n,x,x
CC1CN(/C=C/C=O)C(C)CC1OC(=O)c1ccccc1 (stereo not drawn),n,n,n,n,n,x,x
Cc1cccc(OCC(=O)Nc2ccc(N3CCN(C(=O)c4ccco4)CC3)cc2)c1,n,56,n,n,53,50,51
O=C(NN1C(=O)/C(=C/c2ccc(O)cc2)SC1=S)c1ccccc1O,n,n,n,n,n,n,n
COc1cc(/C=C2/C(=O)CNC2=O)ccc1O,n,n,n,n,n,x,x
CCS(=O)c1ccccc1C(=O)OCC(=O)N1CCC(c2ccccc2)=N1 (stereo not drawn),n,n,n,n,n,x,x
O=C(CCCOc1ccccc1)Nc1cccc([N+](=O)[O-])c1,n,n,n,n,n,n,n
CCOc1ccc(S(=O)(=O)Nc2cccc(C(=O)N3CC(C)OC(C)C3)c2)cc1 (stereo not drawn),n,n,n,n,n,x,x
CC(=O)Nc1ccc(NC(=O)C(NS(=O)(=O)c2cccc3nsnc23)C(C)C)cc1 (stereo not drawn),n,n,56,n,n,x,x
Cc1cc(OCC(=O)Nc2cccc(S(=O)(=O)N3CCCCC3)c2)ccc1Cl,n,n,n,n,n,n,n
COc1ccc(CCNC(=O)CN(Cc2ccc(Cl)cc2)S(C)(=O)=O)cc1,n,n,x,x,x,x,x
Cc1nc2c3ccccc3nc(NNC(=O)CCC(=O)NCCC(C)C)n2n1,n,n,n,n,n,x,x
Cc1ccc(S(=O)(=O)N2C[C@@H]3[C@H]4CC[C@H](C4)[C@@H]3[C@@H](C)[C@@H]2c2ccco2)cc1,n,n,n,n,n,x,x
COc1cc(S(=O)(=O)N(CCc2ccccc2)Cc2cccs2)ccc1-n1cnnn1,n,n,n,n,52,n,n
CC(=O)c1cccc(CN2CCCC(C(=O)Nc3ccc(-c4ccco4)cc3)C2)c1 (stereo not drawn),n,n,n,n,n,x,x
O=C(COc1ccc(C(=O)NCc2cccnc2)cc1)Nc1cccc(C(F)(F)F)c1,n,n,n,n,n,n,n
O=C(Cc1ccccc1)n1nc(-c2ccco2)nc1SCc1ccccc1,n,n,n,n,40,n,n
CN(CCO)c1cc(N2CCCCC2)c2nonc2c1[N+](=O)[O-],n,n,n,n,n,x,x
Nc1ccc(Nc2ccncc2[N+](=O)[O-])cc1,n,n,63.9,n,n,x,x
COC(=O)CSc1nnc(-c2ccc(S(=O)(=O)NCc3ccccc3Cl)cc2)o1,n,n,n,n,n,32.9,n
N#Cc1cc(C(=O)c2cc(Br)ccc2O)cn(Cc2ccccc2)c1=O,n,n,n,n,n,n,n
COc1ccc(CNC(=O)C2CCN(C(=O)[C@@H]3Cc4ccccc4CN3)CC2)cc1,n,n,n,n,n,x,x
C/C(=N\NC(=O)c1nnn(-c2nonc2N)c1-c1ccc2c(c1)OCO2)c1ccc(F)cc1,n,n,n,n,n,x,x
CCOC(=O)CC(=O)CSc1ncnc2c1oc1ccccc12,n,n,n,n,n,n,n
O=C(Nc1ccn(CCCNCC(c2ccccc2)c2ccccc2)c(=O)n1)OCc1ccccc1,n,n,x,x,x,x,x
SMILES,TAAR1 agonist,TAAR1 antag,OX1R antag-1,CHO parental Ca,OX1R antag-2,OX1R Fluo8 conf,CHO Ca counter
COc1ccccc1C/C(N)=N/OC(=O)COc1cccc2ccccc12,n,n,n,n,n,x,x
Cc1cccc(N2CCN(C(=O)c3ccc(CS(=O)Cc4cccc(Cl)c4)o3)CC2)c1C (stereo not drawn),n,n,n,n,n,n,n
Cc1ccc(S(=O)(=O)N2C[C@@H]3[C@H]4CC[C@H](C4)[C@@H]3[C@@H](C)[C@H]2c2ccco2)cc1,n,n,n,n,82,n,n
O=C(Cn1ncc(Cl)c(Cl)c1=O)c1ccc(Cl)cc1,n,n,n,n,n,43,31
COc1ccc2[nH]c(C(=O)O)c(CCN3C(=O)c4cccc([N+](=O)[O-])c4C3=O)c2c1,n,n,n,n,103.1,n,n
CC12CC(c3ccccc3O1)N(C(=O)c1ccco1)C(=S)N2c1ccc(F)cc1 (stereo not drawn),n,n,n,n,n,x,x
CC(C)C(=O)Nc1cccc(-c2csc(-c3ccccc3)n2)c1,n,n,n,n,n,x,x
COc1cccc2cc(CC(=O)c3ccc(C)c(C)c3)c(=O)oc12,n,n,n,n,n,x,x
CC1(C)C[C@H]2C3=CCC4[C@@]5(C)CC[C@H](O[C@@H]6O[C@H](C(=O)O)[C@@H](O)[C@H](O)[C@H]6O)[C@@](C)(CO)C5CC[C@@]4(C)[C@]3(C)C[C@H](O)[C@@]2(CO)[C@@H](O)[C@@H]1O (stereo partly drawn),n,n,n,n,n,x,x
COc1ccc(-n2c(O)c(/C=N/NS(=O)(=O)c3cccc([N+](=O)[O-])c3)c3ccccc3c2=O)cc1OC,n,n,n,n,n,x,x
COc1cccc2c(=O)n(CC(=O)Nc3ccc(F)cc3)ccc12,n,n,n,n,n,x,x
CCN(CC)c1ccc2cc(-c3nnc(-c4ccncc4)o3)c(=O)oc2c1,39.7,n,x,x,x,x,x
Fc1ccc(C2=CC(c3ccc(Br)o3)n3ncnc3N2)cc1 (stereo not drawn),x,x,n,n,n,n,n
CSc1nc(N)n2nc(C(C)(C)C)cc2n1,n,n,n,n,n,x,x
COc1ccc(NS(=O)(=O)c2ccc(OC)c(N(C)S(=O)(=O)c3ccc(Cl)cc3)c2)cc1,n,n,n,n,61,n,25
Cc1c(C(=O)Nc2ccc(S(=O)(=O)N(C)C3CCN(C)CC3)cc2)oc2c(Cl)cccc12,n,n,n,n,43,n,n
CNS(=O)(=O)c1ccc(NC(=O)c2cc(-c3ccncc3)nc3ccc(Cl)cc23)cc1,n,n,n,n,n,x,x
CC(CNC(=O)CCn1ccc2cc(S(=O)(=O)N3CCCC3)ccc21)c1ccccc1 (stereo not drawn),n,n,n,n,n,x,x
CN(C)c1nc(N)nc(CSc2nc3cc(Cl)ccc3o2)n1,n,n,n,n,n,n,n
CN(c1ccccc1)S(=O)(=O)c1cccc(NC(=O)Cc2n[nH]c(=O)c3ccccc23)c1,n,n,n,n,n,n,n
FC(F)(F)COc1ccc(-n2ccnc2)nn1,n,n,n,n,n,n,n
O=C(CN1c2ccccc2S(=O)(=O)c2ccccc21)NCc1ccc(F)cc1,n,n,n,n,n,n,n
COC(=O)c1cccc(F)c1C(=O)c1cccc2ccccc12,n,n,x,x,x,x,x
CCOc1ccccc1NC(=O)COC(=O)C(Cc1ccccc1)NC(=O)c1ccco1 (stereo not drawn),n,n,n,n,n,x,x
CCOC(=O)C1=C(C)N(CCCC(=O)O)C(=O)NC1c1ccccc1OC(=O)c1cccs1 (stereo not drawn),n,n,n,n,n,x,x
Cc1nc2ccc(NC(=O)c3cncc(Br)c3)cc2s1,n,n,n,n,n,x,x
COc1ccc(Cl)cc1NS(=O)(=O)c1cccc(C(=O)NCCCN2CCCC2=O)c1,n,n,n,n,n,x,x
